Key:
MCF7 [1] = assay: Cytotoxicity against human MCF7 cells assessed as cell surviving fraction at 50 uM after 48 hrs by SRB assay; format: functional
How it was run: (§1)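 MCF7 cells were seeded at 10⁴ cells/well and allowed to attach for 24 h. Compounds in DMSO were added at 10, 25, 50 and 100 µM, in triplicate wells, for 48 h at 37 °C under 5% CO₂. Cells were fixed and stained 30 min with 0.4% SRB in 1% acetic acid, and dye was recovered in Tris-EDTA for absorbance. IC50 came from the surviving-fraction curve; values are means of three experiments ± SE.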

MCF7 [2] = assay: Cytotoxicity against human MCF7 cells assessed as cell surviving fraction at 100 uM after 48 hrs by SRB assay; format: functional; how it was run: as §1
MCF7 [3] = assay: Cytotoxicity against human MCF7 cells assessed as cell surviving fraction at 25 uM after 48 hrs by SRB assay; format: functional; how it was run: as §1
MCF7 [4] = assay: Cytotoxicity against human MCF7 cells assessed as cell surviving fraction at 10 uM after 48 hrs by SRB assay; format: functional; how it was run: as §1
MCF7 [5] = assay: Cytotoxicity against human MCF7 cells after 48 hrs by SRB assay; format: functional, cell-based; how it was run: as §1
[6] = Homo sapiens, MCF7, 48 h, read-out: IC50

SMILES	Activity (MCF7 [1])	Activity (MCF7 [2])	Activity (MCF7 [3])	Activity (MCF7 [4])	IC50 (MCF7 [5]; [6])	IC50 (MCF7 [5]; mcf7)
CCOC(=O)c1c(-c2ccc(C)cc2)c(C#N)c(=O)n(/N=C(\C)c2ccc(S(=O)(=O)N3CCCCC3)cc2)c1N	0.652	0.581	0.677	0.911	37.9 µM	
CCOC(=O)c1c(-c2ccc(O)cc2)c(C#N)c(=O)n(/N=C(\C)c2ccc(S(=O)(=O)N3CCCCC3)cc2)c1N	0.681	0.641	0.647	0.925	25.5 µM	
COc1cccc2c1C(=O)c1c(O)c3c(c(O)c1C2=O)C[C@@](O)(C(=O)CO)C[C@@H]3O[C@H]1C[C@H](N)[C@H](O)[C@H](C)O1 [DOXORUBICIN]	0.461	0.494		0.721	32 µM	
C/C(=N\NC(=O)c1sc(N)c(C#N)c1N)c1ccc(S(=O)(=O)N2CCCCC2)cc1	0.451	0.406	0.507	0.588	49.3 µM	
CCOC(=O)c1c(-c2ccc(Cl)cc2)c(C#N)c(=O)n(/N=C(\C)c2ccc(S(=O)(=O)N3CCCCC3)cc2)c1N	0.622	0.553	0.723	0.818	20.6 µM	
C/C(=N\NC(=O)c1sc2c(c1N)CCC2)c1ccc(S(=O)(=O)N2CCCCC2)cc1	0.552	0.375	0.857	0.942	75.3 µM	
CCOC(=O)c1c(-c2ccc(N(C)C)cc2)c(C#N)c(=O)n(/N=C(\C)c2ccc(S(=O)(=O)N3CCCCC3)cc2)c1N	0.557	0.407	0.745	0.861	34.4 µM	
CCOC(=O)c1c(-c2ccc(OC)cc2)c(C#N)c(=O)n(/N=C(\C)c2ccc(S(=O)(=O)N3CCCCC3)cc2)c1N	0.452	0.375	0.657	0.972	51.2 µM	
CCOC(=O)c1c(-c2ccc(O)c(OC)c2)c(C#N)c(=O)n(/N=C(\C)c2ccc(S(=O)(=O)N3CCCCC3)cc2)c1N	0.621	0.478	0.694	0.921	38.7 µM	
C/C(=N\NC(=O)c1sc(=S)n(-c2ccccc2)c1N)c1ccc(S(=O)(=O)N2CCCCC2)cc1	0.557	0.407	0.745	0.861	60.1 µM	
C/C(=N\n1c(N)cc(N)c(C#N)c1=O)c1ccc(S(=O)(=O)N2CCCCC2)cc1	0.416	0.394	0.298	0.371	36.4 µM	
C/C(=N\NC(=O)CC#N)c1ccc(S(=O)(=O)N2CCCCC2)cc1	0.44	0.511	0.666	0.944	44.2 µM	
CCOC(=O)c1c(N)sc(C(=O)N/N=C(\C)c2ccc(S(=O)(=O)N3CCCCC3)cc2)c1N	0.981	0.841	0.947	1.925		Not Active
C/C(=N\NC(=O)c1sc2c(c1N)CCCC2)c1ccc(S(=O)(=O)N2CCCCC2)cc1	0.621	0.558	0.994	0.971	87.8 µM	
C/C(=N\n1c(O)cc(N)c(C#N)c1=O)c1ccc(S(=O)(=O)N2CCCCC2)cc1	0.433	0.437	0.54	0.748	74.6 µM	

Source: ChEMBL document CHEMBL1649367, “Anti-breast cancer activity of some novel 1,2-dihydropyridine, thiophene and thiazole derivatives” (Eur J Med Chem, 2011)
